According to publication PMC6702078 (Biochemical pharmacology, 2019):
pIC50: −log10 of the molar value.

Columns and labels:
PSA expression = PSA expression by Western blot in LNCaP expressing AR-V7; format: cell-based, human; conditions: LNCaP stably expressing AR-V7, 10μM, 24 hrs
In short: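 Cells were lysed in 1x SDS sample buffer (1 × 10^7 cells/ml) and boiled 5 min. PSA and AR levels were assessed by SDS-PAGE and Western blot.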

[1] = tested on: PARP1 enzymatic activity in PC cells; test: PARP-1 inhibitory assay in human cell culture; format: cell-based
In short: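 Graded doses of test compound were added in complete medium for 24 or 48 h. Cells were lysed in SDS sample buffer at 1 × 10^7 cells/ml and boiled 5 min. Poly(ADP-ribose) was assessed by SDS-PAGE and Western blot with mouse anti-pADPr (1:500).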

[2] = tested on: AR transcriptional activity; test: AR luciferase reporter assay in LNCaP with R1881; format: cell-based, human; conditions: R1881 2.5nM, 8 hrs
[3] = tested on: castration-resistant DU-145 PC cells; test: Cell viability; format: cell-based, human; conditions: for effect on viability: DU-145, escalating concentrations, 96 hours (Fig.5E); for ED20 / ED50 / ED70 / ED90: DU-145, 96 hours, CellTiter Blue
[4] = tested on: castration-resistant PC-3 PC cells; test: Cell viability; format: cell-based, human; conditions: for effect on viability: PC-3, escalating concentrations, 96 hours (Fig.5D); for IC20 / pIC50 / IC70 / IC90: Homo sapiens, 96 h; for IC20: read-out: ED20; for pIC50: read-out: ED50; for IC70: read-out: ED70; for IC90: read-out: ED90
[5] = tested on: androgen-dependent LNCaP PC cells; test: Cell viability; format: cell-based, human; conditions: for effect on viability: escalating concentrations, 96 hours (Fig.5C); for IC20 / pIC50 / IC70 / IC90: Homo sapiens, 96 h; for IC20: read-out: ED20; for pIC50: read-out: ED50; for IC70: read-out: ED70; for IC90: read-out: ED90
PARP-1 = PARP-1 (Homo sapiens, UniProt P09874); test: PARP-1 activity assay in cell free system; format: biochemical; conditions: inhibitors at 10μM; pADPr Western blot and colorimetric assay (Fig.4C-D)
Chain of PARP-1 (P09874 whole entry): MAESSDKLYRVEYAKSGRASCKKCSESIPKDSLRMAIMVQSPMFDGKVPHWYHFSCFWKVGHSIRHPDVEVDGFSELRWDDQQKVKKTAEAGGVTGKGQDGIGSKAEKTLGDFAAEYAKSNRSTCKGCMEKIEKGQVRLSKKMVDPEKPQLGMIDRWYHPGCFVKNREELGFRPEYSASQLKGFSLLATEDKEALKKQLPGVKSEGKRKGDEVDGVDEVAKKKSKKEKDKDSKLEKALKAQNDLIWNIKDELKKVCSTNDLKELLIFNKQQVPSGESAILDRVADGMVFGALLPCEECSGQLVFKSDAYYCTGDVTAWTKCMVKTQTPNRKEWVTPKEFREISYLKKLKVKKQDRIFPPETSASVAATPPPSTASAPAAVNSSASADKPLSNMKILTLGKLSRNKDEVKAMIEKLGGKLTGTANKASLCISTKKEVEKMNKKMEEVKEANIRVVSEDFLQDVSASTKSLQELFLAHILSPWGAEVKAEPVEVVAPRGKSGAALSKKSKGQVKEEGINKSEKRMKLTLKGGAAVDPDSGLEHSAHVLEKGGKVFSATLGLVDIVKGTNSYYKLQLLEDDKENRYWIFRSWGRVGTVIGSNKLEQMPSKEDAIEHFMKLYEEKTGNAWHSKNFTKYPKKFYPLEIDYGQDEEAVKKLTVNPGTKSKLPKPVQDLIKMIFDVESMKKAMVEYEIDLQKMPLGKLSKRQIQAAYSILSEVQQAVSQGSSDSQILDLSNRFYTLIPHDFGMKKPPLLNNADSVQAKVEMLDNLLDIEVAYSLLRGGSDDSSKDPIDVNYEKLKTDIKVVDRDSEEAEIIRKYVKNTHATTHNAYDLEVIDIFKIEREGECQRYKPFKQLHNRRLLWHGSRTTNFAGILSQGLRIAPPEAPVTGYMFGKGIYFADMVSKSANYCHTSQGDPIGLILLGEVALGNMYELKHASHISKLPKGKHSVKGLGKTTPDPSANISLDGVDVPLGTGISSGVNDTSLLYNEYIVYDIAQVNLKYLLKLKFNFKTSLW
In short: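 Commercial PARP-1 enzyme was activated by either H4 histone or endonuclease-digested plasmid DNA, with NAD and inhibitor or water, in PARP-1 reaction buffer (Tris pH 8.0, MgCl2, Triton X-100). Reactions ran 30 min at room temperature. pADPr was detected by SDS-PAGE and anti-pADPr Western blot, relative to DMSO-treated mixtures. Inhibitors were tested at 10 μM.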

hCYP2C9 = hCYP2C9 (Homo sapiens, UniProt P11712); test: Cytochrome P450 inhibition CYP2C9; format: in vitro ADME
Chain of hCYP2C9 (P11712 whole entry): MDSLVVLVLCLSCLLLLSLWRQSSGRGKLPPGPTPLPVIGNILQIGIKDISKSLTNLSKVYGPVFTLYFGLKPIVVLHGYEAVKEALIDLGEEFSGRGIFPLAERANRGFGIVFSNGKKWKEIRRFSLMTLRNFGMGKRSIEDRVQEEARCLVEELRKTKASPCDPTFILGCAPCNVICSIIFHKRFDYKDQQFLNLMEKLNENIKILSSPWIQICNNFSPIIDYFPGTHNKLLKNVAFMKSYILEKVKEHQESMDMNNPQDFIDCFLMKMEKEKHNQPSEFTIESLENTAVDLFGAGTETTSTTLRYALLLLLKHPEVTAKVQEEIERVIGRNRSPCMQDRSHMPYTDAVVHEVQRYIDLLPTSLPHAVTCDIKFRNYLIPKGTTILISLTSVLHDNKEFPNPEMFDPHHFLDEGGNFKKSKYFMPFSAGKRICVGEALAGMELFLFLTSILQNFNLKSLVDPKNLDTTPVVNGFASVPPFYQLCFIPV

hCYP3A4 = hCYP3A4 (Homo sapiens, UniProt P08684); test: Cytochrome P450 inhibition CYP3A4; format: in vitro ADME
Chain of hCYP3A4 (P08684 whole entry): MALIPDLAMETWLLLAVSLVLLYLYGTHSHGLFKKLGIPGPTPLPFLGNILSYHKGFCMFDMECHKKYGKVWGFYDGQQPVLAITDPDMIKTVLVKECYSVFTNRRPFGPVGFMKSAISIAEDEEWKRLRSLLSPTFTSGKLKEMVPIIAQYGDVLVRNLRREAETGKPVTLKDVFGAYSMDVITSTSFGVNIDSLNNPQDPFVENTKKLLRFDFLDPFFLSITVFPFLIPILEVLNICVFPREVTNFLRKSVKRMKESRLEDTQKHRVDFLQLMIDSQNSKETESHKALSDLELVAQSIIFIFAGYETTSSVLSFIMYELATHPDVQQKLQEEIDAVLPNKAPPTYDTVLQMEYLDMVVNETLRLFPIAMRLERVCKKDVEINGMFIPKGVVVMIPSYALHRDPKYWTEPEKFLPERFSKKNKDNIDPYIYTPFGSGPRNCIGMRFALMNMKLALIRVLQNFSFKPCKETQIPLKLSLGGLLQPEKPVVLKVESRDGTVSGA

hCYP2D6 = hCYP2D6 (Homo sapiens, UniProt P10635); test: Cytochrome P450 inhibition CYP2D6; format: in vitro ADME
Chain of hCYP2D6 (P10635 whole entry): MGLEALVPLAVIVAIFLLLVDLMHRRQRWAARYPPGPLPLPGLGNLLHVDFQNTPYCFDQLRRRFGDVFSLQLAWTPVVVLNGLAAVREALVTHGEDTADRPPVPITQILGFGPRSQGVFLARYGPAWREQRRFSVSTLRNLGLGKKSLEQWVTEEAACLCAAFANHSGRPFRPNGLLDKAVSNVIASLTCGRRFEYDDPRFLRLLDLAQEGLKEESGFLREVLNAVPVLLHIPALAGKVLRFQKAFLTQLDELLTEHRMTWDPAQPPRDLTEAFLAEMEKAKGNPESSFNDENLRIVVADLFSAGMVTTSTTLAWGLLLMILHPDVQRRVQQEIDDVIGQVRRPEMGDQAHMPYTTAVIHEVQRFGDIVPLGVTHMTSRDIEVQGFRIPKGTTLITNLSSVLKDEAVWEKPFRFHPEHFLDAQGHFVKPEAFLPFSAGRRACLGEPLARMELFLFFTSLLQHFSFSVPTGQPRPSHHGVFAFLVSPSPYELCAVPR

Mouse plasma stability = format: in vitro ADME; conditions: for half-life at 1 μM: male, C57BL/6, mouse, pH 7.4
[6] = Mouse liver microsome stability; format: in vitro ADME; conditions: male, CD-1, mouse, liver microsomes, pH 7.4
[7] = Human liver microsome stability; format: in vitro ADME; conditions: both, liver microsomes, pH 7.4
[8] = Kinetic aqueous solubility in PBS; format: physicochemical; conditions: phosphate buffered saline, pH 7.4, aqueous buffer, kinetic from dmso stock

## CNC(=O)c1ccc(N2C(=S)N(c3ccc(C#N)c(C(F)(F)F)c3)C(=O)C2(C)C)cc1F [Enzalutamide]
PSA expression
  effect on PSA expression: negligible inhibitory effect

## Cl.O=C(CN1CCCCC1)OC1CCCCCCCCCCC1 [FC-7218, Cyclododecyl 2-(piperidin-1-yl)acetate hydrochloride]
[1]
  effect on the PARP1 enzymatic activity in PC cells: insignificant effect
[2]
  effect on R1881-mediated AR transcriptional activity: only weak inhibitory effects
[3]
  effect on viability: no significant effect
[4]
  effect on viability: no significant effect
[5]
  effect on viability: no significant effect

## Cl.O=C(CN1CCCCC1)NC1CCCCCCCCCCC1 [FC-7219, N-cyclododecyl-2-(piperidin-1-yl)acetamide hydrochloride]
[1]
  effect on the PARP1 enzymatic activity in PC cells: insignificant effect
[2]
  effect on R1881-mediated AR transcriptional activity: only weak inhibitory effects
[3]
  effect on viability: no significant effect
[4]
  effect on viability: no significant effect
[5]
  effect on viability: no significant effect

## C[N+]1(CC(=O)NC2CCCCCCCCCCC2)CCCCC1.[I-] [FC-7220, 1-[(Cyclododecylcarbamoyl)methyl]-1-methylpiperidin-1-ium iodide]
PARP-1
  PARP-1 inhibitory activity in cell free system: reduced anti-PARP-1 activity
hCYP2C9
  pIC50: < 5.00
hCYP3A4
  pIC50: 5.71
[2]
  effect on R1881-mediated AR transcriptional activity: only weak inhibitory effects
hCYP2D6
  pIC50: 5.63
[3]
  ED20: 10.0 µM
  ED50: 37.2 µM
  ED70: 82.7 µM
  ED90: 296.1 µM
Mouse plasma stability; mouse plasma
  half-life at 1 μM: > 240 min
[6]
  remaining at 1 h, 1 μM: 101%
[4]
  IC20: 9.6 µM
  pIC50: 4.43
  IC70: 83.7 µM
  IC90: 310 µM
[7]
  half-life at 1 μM: 1.6 min
  microsomal CLint at 1 μM: 850 µL/min/mg
  remaining at 1 h, 1 μM: 100%
[5]
  IC20: 5.1 µM
  pIC50: 4.82
  IC70: 29.4 µM
  IC90: 84.2 µM
[8]
  solubility at 90 min: 191 µM

## O=C(CN1CCC1)OC1CCCCCCCCCCC1 [MC-270008, Cyclododecyl 2-(azetidin-1-yl)acetate]
PARP-1
  PARP-1 inhibitory activity in cell free system: diminished capacity to inhibit PARP-1
[1]
  effect on the PARP1 enzymatic activity in PC cells: insignificant effect

## C[N+]1(CC(=O)OC2CCCCCCCCCCC2)CCCC1.[I-] [MC-270016, 1-(2-(Cyclododecyloxy)-2-oxoethyl)-1-methylpyrrolidin-1-ium iodide]
hCYP2C9
  pIC50: < 5.00
hCYP3A4
  pIC50: 5.53
hCYP2D6
  pIC50: 5.07
[3]
  ED20: 13.3 µM
  ED50: 38.6 µM
  ED70: 73.9 µM
  ED90: 208.1 µM
Mouse plasma stability; mouse plasma
  half-life at 1 μM: 57.2 min
[6]
  remaining at 1 h, 1 μM: 98%
[4]
  IC20: 9.6 µM
  pIC50: 4.65
  IC70: 37.4 µM
  IC90: 85 µM
[7]
  half-life at 1 μM: 1.9 min
  microsomal CLint at 1 μM: 721 µL/min/mg
  remaining at 1 h, 1 μM: 92%
[5]
  IC20: 0.9 µM
  pIC50: 5.52
  IC70: 6.1 µM
  IC90: 19.4 µM
[8]
  solubility at 90 min: 125 µM

## C[N+]1(CC(=O)OC2CCCCCCCCCCC2)CCCCCC1.[I-] [MC-270017, 1-(2-(Cyclododecyloxy)-2-oxoethyl)-1-methylazepan-1 ium iodide]
hCYP2C9
  pIC50: < 5.00
hCYP3A4
  pIC50: 5.77
hCYP2D6
  pIC50: 5.36
[3]
  ED20: 10.6 µM
  ED50: 20.9 µM
  ED70: 31.6 µM
  ED90: 61.1 µM
Mouse plasma stability; mouse plasma
  half-life at 1 μM: 35.9 min
[6]
  remaining at 1 h, 1 μM: 87%
[4]
  IC20: 10.2 µM
  pIC50: 4.76
  IC70: 24.2 µM
  IC90: 40.8 µM
[7]
  half-life at 1 μM: 1.2 min
  microsomal CLint at 1 μM: 1200 µL/min/mg
  remaining at 1 h, 1 μM: 95%
[5]
  IC20: 0.9 µM
  pIC50: 5.64
  IC70: 4.1 µM
  IC90: 10.1 µM
[8]
  solubility at 90 min: 140 µM

## CC1(C)CC[N+](C)(CC(=O)OC2CCCCCCCCCCC2)CC1.[I-] [MC-270019, 1-(2-(Cyclododecyloxy)-2-oxoethyl)-1,4,4-trimethylpiperidin-1-ium iodide]
hCYP2C9
  pIC50: < 5.00
hCYP3A4
  pIC50: 5.33
hCYP2D6
  pIC50: 5.00
[3]
  ED20: 10.9 µM
  ED50: 24.6 µM
  ED70: 40.4 µM
  ED90: 89.1 µM
Mouse plasma stability; mouse plasma
  half-life at 1 μM: 19.6 min
[6]
  remaining at 1 h, 1 μM: 84%
[4]
  IC20: 6.9 µM
  pIC50: 4.84
  IC70: 23.1 µM
  IC90: 48.1 µM
[7]
  half-life at 1 μM: 1.2 min
  microsomal CLint at 1 μM: 1150 µL/min/mg
  remaining at 1 h, 1 μM: 92%
[5]
  IC20: 1.3 µM
  pIC50: 5.51
  IC70: 5.2 µM
  IC90: 12.2 µM
[8]
  solubility at 90 min: 95.2 µM

## C[N+]1(CC(=O)OC2CCCCCCCCCCC2)CCSCC1.[I-] [MC-270021, 4-(2-(Cyclododecyloxy)-2-oxoethyl)-4-methylthiomorpholin-4-ium iodide]
hCYP2C9
  pIC50: < 5.00
hCYP3A4
  pIC50: 5.41
hCYP2D6
  pIC50: 5.03
Mouse plasma stability; mouse plasma
  half-life at 1 μM: 118 min
[6]
  remaining at 1 h, 1 μM: 88%
[4]
  IC20: 4.9 µM
  pIC50: 4.22
  IC70: 282 µM
  IC90: 3270 µM
[7]
  half-life at 1 μM: 1.3 min
  microsomal CLint at 1 μM: 1070 µL/min/mg
  remaining at 1 h, 1 μM: 85%
[5]
  IC20: 4.2 µM
  pIC50: 4.95
  IC70: 20.3 µM
  IC90: 52.1 µM
[8]
  solubility at 90 min: 110 µM

## CNCc1ccc(-c2[nH]c3cc(F)cc4c3c2CCNC4=O)cc1 [Rucaparib, reference compound]
[2]
  effect on R1881-mediated AR transcriptional activity: only weak inhibitory effects
[3]
  ED20: 0.9 µM
  ED50: 5.0 µM
  ED70: 14.8 µM
  ED90: 82.7 µM
[4]
  IC20: 1 µM
  pIC50: 5.15
  IC70: 23.2 µM
  IC90: 157 µM
[5]
  pIC50: 4.57
  IC70: 52.6 µM
  IC90: 155 µM

## C[C@]1(c2nc3c(C(N)=O)cccc3[nH]2)CCCN1 [Veliparib, reference compound]
[2]
  effect on R1881-mediated AR transcriptional activity: only weak inhibitory effects
[3]
  ED20: 6.7 µM
  ED50: 36.7 µM
  ED70: 104.0 µM
  ED90: 547.2 µM
[4]
  IC20: 9.7 µM
  pIC50: 4.15
  IC70: 237 µM
  IC90: 1630 µM
[5]
  IC20: 10.6 µM
  pIC50: 4.25
  IC70: 153 µM
  IC90: 768 µM

## CCN(CC)CCOC(=O)c1ccc(N)cc1 [procaine, reference compound]
Mouse plasma stability; PBS pH 7.4, 1 μM, 60 min, 37°C, typical value
  stable in PBS: 100%
Mouse plasma stability; mouse plasma, 1 μM, 60 min, 37°C, typical value
  degraded in plasma: > 95%
